Measurements as given in ChEMBL document CHEMBL1133751, “Design, synthesis, and biological evaluation of tricyclic nucleosides (dimensional probes) as analogues of certain antiviral polyhalogenated benzimidazole ribonucleosides” (J Med Chem, 2000).

Legend:
Human alphaherpesvirus 1 = assay: Antiviral activity against HSV-1 (herpes simplex virus), determined by ELISA in quadruplicate wells using BSC-1 cells; assay type: functional, organism-based; conditions: Human alphaherpesvirus 1, BSC-1
Summary of the method: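 KOS strain HSV-1 at 100 PFU/well added with selected drug concentrations in quadruplicate to 96-well dishes seeded with 10 000 BSC-1 cells/well and incubated overnight. Virus detected by ELISA. IC50 from linear regression of percent inhibition vs log concentration. Average of 2–3 separate experiments.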

[1] = Compound was tested for the inhibition of KB cell growth in quadruplicate wells; assay type: functional, cell-based; conditions: Homo sapiens
Summary of the method: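 KB cells grown through two population doublings with compound in quadruplicate wells. Growth quantified by crystal violet staining and spectrophotometric reading of eluted dye. IC50 from linear regression of percent inhibition against log concentration.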

HFF [2] = assay: Visual cytotoxicity against stationary human foreskin fibroblasts (HFF) cells at the time of HCMV plaque enumeration; assay type: functional, cell-based
Summary of the method: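 Stationary HFF monolayers in the uninfected wells of the HCMV plaque assay inspected microscopically for cytotoxicity. Compounds in growth medium at 4–8 concentrations. IC50 from linear regression of percent inhibition against log concentration.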

HFF [3] = assay: Antiviral activity against towne strain HCMV was determined by plaque reduction assay in duplicate wells using HFF cells; assay type: functional, cell-based; conditions: Homo sapiens
Summary of the method: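 HFF monolayers in 24-well dishes infected with about 100 PFU Towne HCMV (plaque-purified isolate P0) per cm2. Compounds in growth medium added to duplicate wells at 4–8 concentrations. Plaques scored. IC50 from linear regression of percent inhibition against log drug concentration.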

HFF [4] = assay: Antiviral activity against towne strain HCMV was determined by yield reduction assay in duplicate wells using HFF cells; assay type: functional; conditions: Homo sapiens
Summary of the method: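 HFF cells plated in 96-well dishes and incubated overnight. Inoculated with Towne HCMV at MOI 0.5–1 PFU/cell, then drug added, in duplicate wells. Progeny virus yield measured. IC90 from the linear portion of log–log regression of yield versus drug concentration.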

Row | Structure (SMILES) | IC50 (Human alphaherpesvirus 1) [µM] | IC50 [1] [µM] | IC50 (HFF [2]) [µM] | IC50 (HFF [3]) [µM] | IC90 (HFF [4]) [µM]
1 | CC(C)Nc1nc2nc3cc(Cl)c(Cl)cc3cc2n1C1O[C@H](CO)[C@@H](O)[C@H]1O (stereo partly specified) | > 100 | 90 | 100 | 32 | –
2 | CC(C)Nc1nc2nc3cc(Cl)c(Cl)cc3nc2n1C1O[C@H](CO)[C@@H](O)[C@H]1O (stereo partly specified) | 100 | 70 | 100 | 32 | –
3 | OC[C@H]1OC(n2c(Cl)nc3cc4cc(Cl)c(Cl)cc4cc32)[C@H](O)[C@@H]1O (stereo partly specified) | 26 | 19 | 3.2 | 2 | 2.3
4 | OC[C@H]1O[C@@H](n2cnc3cc(Cl)c(Cl)cc32)[C@H](O)[C@@H]1O [DICHLORORIBOBENZIMIDAZOLE] | 30 | 36 | – | 42 | 19
5 | OC[C@H]1O[C@@H](n2c(Cl)nc3cc(Cl)c(Cl)cc32)[C@H](O)[C@@H]1O | – | 210 | – | 2.9 | 1.4
6 | Nc1nc2c(ncn2COC(CO)CO)c(=O)[nH]1 [GANCICLOVIR] | – | > 100 | > 100 | – | 1.6
7 | OC[C@H]1OC(n2c(Cl)nc3nc4cc(Cl)c(Cl)cc4cc32)[C@H](O)[C@@H]1O (stereo partly specified) | 70 | 11 | 21 | 2 | 45
8 | OC[C@H]1OC(n2cnc3cc4cc(Cl)c(Cl)cc4nc32)[C@H](O)[C@@H]1O (stereo partly specified) | > 100 | > 100 | > 10 | > 10 | –
9 | OC[C@H]1OC(n2c(NC3CC3)nc3cc4cc(Cl)c(Cl)cc4cc32)[C@H](O)[C@@H]1O (stereo partly specified) | 80 | 55 | 32 | 32 | –
10 | OC[C@H]1OC(n2cnc3nc4cc(Cl)c(Cl)cc4nc32)[C@H](O)[C@@H]1O (stereo partly specified) | > 100 | > 100 | 45 | 32 | –
11 | OC[C@H]1OC(n2cnc3nc4cc(Cl)c(Cl)cc4cc32)[C@H](O)[C@@H]1O (stereo partly specified) | > 100 | 85 | > 100 | > 100 | 85
12 | OC[C@H]1OC(n2c(SCc3ccccc3)nc3cc4cc(Cl)c(Cl)cc4nc32)[C@H](O)[C@@H]1O (stereo partly specified) | > 100 | > 100 | > 10 | > 10 | –
13 | OC[C@H]1OC(n2cnc3cc4cc(Cl)c(Cl)cc4cc32)[C@H](O)[C@@H]1O (stereo partly specified) | > 100 | > 100 | > 100 | > 100 | 17
14 | OC[C@H]1OC(n2c(NC3CC3)nc3cc4cc(Cl)c(Cl)cc4nc32)[C@H](O)[C@@H]1O (stereo partly specified) | > 100 | 100 | > 100 | > 100 | –
15 | OC[C@H]1OC(n2c(SCc3ccccc3)nc3nc4cc(Cl)c(Cl)cc4nc32)[C@H](O)[C@@H]1O (stereo partly specified) | 30 | 20 | 20 | 4.2 | –
16 | OC[C@H]1OC(n2c(Cl)nc3cc4cc(Cl)c(Cl)cc4nc32)[C@H](O)[C@@H]1O (stereo partly specified) | 90 | 8 | 18 | 18 | 9.2
17 | OC[C@H]1OC(n2c(SCc3ccccc3)nc3cc4cc(Cl)c(Cl)cc4cc32)[C@H](O)[C@@H]1O (stereo partly specified) | > 100 | > 100 | > 100 | > 100 | –
18 | OC[C@H]1OC(n2c(NC3CC3)nc3nc4cc(Cl)c(Cl)cc4nc32)[C@H](O)[C@@H]1O (stereo partly specified) | > 100 | 90 | > 100 | 32 | –
19 | CC(C)Nc1nc2cc3cc(Cl)c(Cl)cc3cc2n1C1O[C@H](CO)[C@@H](O)[C@H]1O (stereo partly specified) | 80 | 146 | 32 | 32 | –
20 | OC[C@H]1OC(n2c(NC3CC3)nc3nc4cc(Cl)c(Cl)cc4cc32)[C@H](O)[C@@H]1O (stereo partly specified) | > 100 | > 100 | > 100 | > 100 | –
21 | CC(C)Nc1nc2cc3cc(Cl)c(Cl)cc3nc2n1C1O[C@H](CO)[C@@H](O)[C@H]1O (stereo partly specified) | > 100 | 90 | 32 | 32 | –
22 | OC[C@H]1OC(n2c(SCc3ccccc3)nc3nc4cc(Cl)c(Cl)cc4cc32)[C@H](O)[C@@H]1O (stereo partly specified) | > 100 | 40 | 20 | 4.2 | –
